Experimental data published in PubChem BioAssay.
Results filed as inconclusive are left out. Calls of active or inactive are those of the source.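 How the source made its calls, unless noted: active means growth inhibition above 25% in both replicates, a cutoff set 3 SD above the mean; inconclusive means above 25% in only one replicate; inactive means the rest.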

Columns and labels:
[1] = S. cerevisiae growth inhibition in permissive medium (OD615), pilot counter-assay for S. cerevisiae lifespan shortening project, permissive growth control (AID 705); conditions: OD615, 24 h, at 10 µM, hits give high values
Procedure, shortened: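 Material: engineered DeaD yeast; Compound: one dose 10 µM, DMSO 0.25% final; Detection: absorbance (optical density) at 615 nm; Buffer or medium: permissive raffinose/galactose medium; Timing: 24 h exposure, 30 °C.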

[2] = S. cerevisiae growth inhibition in restrictive medium, OD615, pilot screen, restrictive growth control, yeast lifespan reduction project (AID 706;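 active means growth inhibition above a set limit, 3 SD over mean compound inhibition, in both replicates, cut at about 43% in these data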;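 further: modified DeaD lifespan yeast strain shifted to restrictive glucose medium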); conditions: OD615, 48 h, at 10 µM, hits give high values
Procedure, shortened: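 Buffer or medium: restrictive glucose medium (CSMM-D); test system: modified S. cerevisiae; doses: single dose of 10 µM compound final, 0.25% DMSO; schedule: 48 h compound exposure at 30 °C; detection: absorbance (optical density) measured at 615 nm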

[3] = doxorubicin toxicity protection in MRP-1 cells – H69AR cells, CellTiter-Glo, duplicate, MRP-1 activator project, pilot screen (AID 807;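 active means viability increase at or above a cutoff of the median across tested compounds plus 3 SD, cut at about 8.5% in these data, passing the limit was not always enough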;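 further: compound pretreatment 18-22 h then 72 h combined with doxorubicin; 0% = doxorubicin alone and 100% = vehicle without doxorubicin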); conditions: H69AR viability with doxorubicin, CellTiter-Glo luminescence; at 10 µM; hits give high values
[4] = viability of HCT116 without oncogenic beta-catenin – human colon tumor cells, pilot screen (AID 823;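 active means cell viability at or below a set limit in both duplicate runs, the limit being the all-compound median minus 4 SD, cut at about 23% in these data, passing the limit was not always enough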;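 further: 0% = wells killed by 20 µM Hyamine and 100% = untreated DMSO cell wells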); conditions: HCT116 beta-catenin knockout viability, CellTiter-Glo, 60 h; at 10 µM; hits give low values
[5] = RAM pathway blockade in budding yeast – dse1pr::URA3 reporter, 5-FOA selection, pilot screen (AID 869;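 active means inhibition over a set limit, the all-compound mean plus 3 SD, in both replicate runs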;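 further: 0% = DMSO wells with no growth and 100% = 10 µM 1-NA-PP1 with full growth; RAM network block rescues cells from 5-FOA so hits raise OD615 growth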); conditions: S. cerevisiae dse1pr::URA3 5-FOA growth, OD615, 2 d; at 10 µM; hits give high values; strain carries analog-sensitive mutant Cbk1 kinase
[6] = RAM signaling pathway blockade in yeast – S. cerevisiae, Pdr1DBD-CYC8 efflux-inhibited sensitized strain, primary screen (AID 1298;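 active means RAM network inhibition above 8.4% in each of two replicates, 3 SD over the compound average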;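 further: 0% = DMSO untreated cells without growth and 100% = 10 µM 1-NA-PP1 full growth; higher means more yeast growth rescued from 5-FOA killing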); conditions: S. cerevisiae cbk1-as DSE1-URA3 strain, 5-FOA growth OD615, 2 d; at 50 µM; hits give high values

C=CCOC(=O)CCCC(=O)NC1CCCCC1
inactive: growth inhibition [1] -26.9% | growth inhibition [2] 5.64% | viability increase [3] -0.4% | viability [4] 95.6% | inhibition [5] 1.58% | RAM network inhibition [6] 4.88%

COc1cc(OC)cc(C(=O)Nc2cc(NC(=O)c3ccco3)ccc2OC)c1
inactive: growth inhibition [1] -15.4% | growth inhibition [2] 3.21% | viability increase [3] -5.63% | viability [4] 88.8% | inhibition [5] 1.21% | RAM network inhibition [6] 2.66%

CCOC(=O)CNC(=O)c1cn(C)c(=O)c2cc(OC)c(OC)cc12
inactive: growth inhibition [1] -29.2% | growth inhibition [2] -3.25% | viability increase [3] -2.81% | viability [4] 86.5% | inhibition [5] 0.24% | RAM network inhibition [6] 2.87%

COC(=O)c1cn(NC(=O)C2CCCCC2)c(=O)c2ccccc12
inactive: growth inhibition [1] 13.2% | growth inhibition [2] 6.18% | viability increase [3] -1.25% | viability [4] 94.3% | inhibition [5] -0.16% | RAM network inhibition [6] 5.38%

Cc1ccc2c(c1)c(C)c(C)n2CC(O)Cn1nnc2ccccc21 (stereo not given)
inactive: growth inhibition [1] -9.66% | growth inhibition [2] -5.1% | viability increase [3] -5.06% | viability [4] 82.3% | inhibition [5] 0.335% | RAM network inhibition [6] 2.28%

O=C(Cn1nnc(-c2ccccc2NC(=O)c2ccccc2F)n1)NCc1ccco1
inactive: growth inhibition [1] -7.91% | growth inhibition [2] -7.09% | viability increase [3] -6.92% | viability [4] 73.9% | inhibition [5] 1.39% | RAM network inhibition [6] 4.52%

CCCC(=O)Nc1cc(C)c(NC(=O)Cc2ccccc2)cn1
inactive: growth inhibition [1] 2.84% | growth inhibition [2] 6.81% | viability increase [3] -1.76% | viability [4] 98.2% | inhibition [5] 0.135% | RAM network inhibition [6] 2.84%

Cc1sc(NC(=O)c2ccco2)c(C(c2cccnc2)N2CCN(c3ccc(F)cc3)CC2)c1C (stereo not given)
active: viability [4] 13.3%
inactive: growth inhibition [1] -8.72% | growth inhibition [2] 6.02% | viability increase [3] -5.73% | inhibition [5] 1.42% | RAM network inhibition [6] 7.4%

Fc1ccc(Br)cc1C1C=C(c2cccnc2)Nc2ncnn21 (stereo not given)
inactive: growth inhibition [1] 6.35% | viability increase [3] -4.62% | viability [4] 44.5% | inhibition [5] 3.21%
active: growth inhibition [2] 46.9% | RAM network inhibition [6] 21.7%

Cc1ccccc1C(=O)Nc1nnc(-c2ccc(F)cc2)o1
inactive: growth inhibition [1] -3.21% | growth inhibition [2] 11.5% | viability increase [3] -2.91% | viability [4] 33% | inhibition [5] 0.6% | RAM network inhibition [6] 4.65%

CC(=O)Nc1cc(OC(=O)c2ccco2)cc(OC(=O)c2ccco2)c1
inactive: growth inhibition [1] -22.3% | growth inhibition [2] 3.33% | viability increase [3] -2.27% | viability [4] 103% | inhibition [5] 1.36% | RAM network inhibition [6] 5.4%

CCCCCn1c(=O)[nH]c2cc(C(=O)NCCCN(CC)CC)ccc2c1=O
inactive: growth inhibition [1] -20.8% | growth inhibition [2] -0.04% | viability increase [3] -4.48% | viability [4] 47.3% | inhibition [5] 1.65% | RAM network inhibition [6] 3.74%

Cc1ccc(Cl)cc1N1CCN(S(=O)(=O)c2cccc(S(=O)(=O)N3CCCC3)c2)CC1
inactive: growth inhibition [1] -4.5% | growth inhibition [2] 12% | viability increase [3] 0.04% | viability [4] 83.5% | inhibition [5] 2.14% | RAM network inhibition [6] 6.44%

Cc1ccccc1Cn1cc(S(=O)(=O)CC(=O)Nc2nccs2)c2ccccc21
inactive: growth inhibition [1] -30.2% | growth inhibition [2] 6.15% | viability increase [3] -5.34% | viability [4] 70.4% | inhibition [5] 4.8% | RAM network inhibition [6] 8.89%

CCCCNC(=O)C1C2C=CC3(CN(Cc4ccc(C)cc4)C(=O)C13)O2 (stereo not given)
inactive: growth inhibition [1] 2.61% | growth inhibition [2] -16.4% | viability increase [3] -2.02% | viability [4] 95.1% | inhibition [5] 0.08% | RAM network inhibition [6] 0.67%

CCOC(=O)N1CCN(C(=O)CNS(=O)(=O)c2cccs2)CC1
inactive: growth inhibition [1] 7.6% | growth inhibition [2] 1.46% | viability increase [3] -2.69% | viability [4] 93.3% | inhibition [5] 0.785% | RAM network inhibition [6] 2.76%

N#Cc1c(-c2ccccc2)cc(-c2ccco2)c(C#N)c1N
inactive: growth inhibition [1] -21.9% | growth inhibition [2] -10.5% | viability increase [3] -7.79% | viability [4] 38.5% | inhibition [5] 1.86% | RAM network inhibition [6] 8.41%

CC1(C)SCC(C(=O)O)N1C=O (stereo not given)
inactive: growth inhibition [1] -16% | growth inhibition [2] -6.9% | viability increase [3] -0.04% | viability [4] 105% | inhibition [5] 1.66% | RAM network inhibition [6] 2.9%

CCN1CCN(c2nc(SC)nc3sc4c(c23)CC(C)(C)OC4)CC1
inactive: growth inhibition [1] -15.9% | growth inhibition [2] -8.5% | viability increase [3] -5.96% | viability [4] 66.9% | inhibition [5] 1.39% | RAM network inhibition [6] 2.09%

N#Cc1c2n(cnc1=O)CCCCC2
inactive: growth inhibition [1] -15.7% | growth inhibition [2] 3.32% | viability increase [3] -1.5% | viability [4] 100% | inhibition [5] 0.835% | RAM network inhibition [6] 3.53%

COc1ccc(NC2=NCC(=O)N2c2ccccc2)c(OC)c1
inactive: growth inhibition [1] -19.2% | growth inhibition [2] -5.42% | viability increase [3] -0.89% | viability [4] 91.5% | inhibition [5] 1.15% | RAM network inhibition [6] 5.45%

c1ccc(Nc2nc(N3CCCCC3)nc(N3CCNCC3)n2)cc1
inactive: growth inhibition [1] -9.86% | growth inhibition [2] -6.95% | viability increase [3] -8.19% | inhibition [5] 0.98% | RAM network inhibition [6] 3.63%
active: viability [4] 3.71%

O=C(Nc1ccc2c(c1)OCCO2)c1ccc(NC(=O)C2CCCO2)cc1 (stereo not given)
inactive: growth inhibition [1] -10.9% | growth inhibition [2] -3.79% | viability increase [3] -0.87% | viability [4] 72.7% | inhibition [5] 2.04% | RAM network inhibition [6] 3.27%

Cc1cc(NC(=O)Cn2c(=O)n(Cc3ccccc3)c(=O)c3ccccc32)no1
inactive: growth inhibition [1] -5.91% | growth inhibition [2] -24.7% | viability increase [3] -5.98% | viability [4] 51.5% | inhibition [5] 1.32% | RAM network inhibition [6] 6.47%

COc1ccccc1C(=O)Nc1nnn(C)n1
inactive: growth inhibition [1] -26.5% | growth inhibition [2] 6.7% | viability increase [3] -0.45% | viability [4] 108% | inhibition [5] 0.84% | RAM network inhibition [6] 6.87%

COC(=O)c1cc(=O)n(Cc2ccco2)c(=Nc2ccc(F)c(Cl)c2)s1
inactive: growth inhibition [1] -17.1% | growth inhibition [2] -11.1% | viability increase [3] -8.24% | inhibition [5] 2.19% | RAM network inhibition [6] 10.1%
active: viability [4] 9.25%

CC1(C)Cc2nc(-c3ccccc3)n3cnnc3c2CO1
inactive: growth inhibition [1] -8.06% | growth inhibition [2] -4.3% | viability increase [3] -1.77% | viability [4] 102% | inhibition [5] 0.36% | RAM network inhibition [6] 4.42%

Cc1cc(C)nc(NS(=O)(=O)c2ccc(NC(=O)c3cccs3)cc2)n1
inactive: growth inhibition [1] -11.4% | growth inhibition [2] -2.39% | viability increase [3] -2.29% | viability [4] 97.7% | inhibition [5] 0.89% | RAM network inhibition [6] 0.21%

Cc1nc(-n2nnc3ccccc32)c2c3c(sc2n1)CCCC3
inactive: growth inhibition [1] -14.5% | growth inhibition [2] 0.92% | viability increase [3] -2.54% | viability [4] 82% | inhibition [5] 1.11% | RAM network inhibition [6] 3.02%

CCCCNC(=O)c1ccc(NC(=O)C2CCCO2)cc1 (stereo not given)
inactive: growth inhibition [1] -3.29% | growth inhibition [2] -3.53% | viability increase [3] -0.44% | viability [4] 96.5% | inhibition [5] 1.81% | RAM network inhibition [6] 3.01%

CCOc1cc(CNC(=O)CN2C(=O)c3ccccc3S2(=O)=O)ccc1OC
inactive: growth inhibition [1] -22.6% | growth inhibition [2] -10.7% | viability increase [3] -0.6% | viability [4] 98.1% | inhibition [5] 1.69% | RAM network inhibition [6] 0.32%

CCCCCCn1c(SCC(=O)c2ccccc2)nc2c1c(=O)[nH]c(=O)n2C
inactive: growth inhibition [1] -4.82% | viability increase [3] -7.17% | viability [4] 53% | inhibition [5] 2.08% | RAM network inhibition [6] 6.13%
active: growth inhibition [2] 42.6%

O=C(NCc1ccc2c(c1)OCO2)C1CCN(c2ccc(S(=O)(=O)N3CCCC3)cc2)CC1
inactive: growth inhibition [1] -20.2% | growth inhibition [2] -1.93% | viability increase [3] -6.29% | viability [4] 65.5% | inhibition [5] 3.25% | RAM network inhibition [6] 4.72%

O=C(COCCOCC(=O)N(c1ccccn1)C1CCCCC1)N(c1ccccn1)C1CCCCC1
inactive: growth inhibition [1] -12.8% | growth inhibition [2] -7.35% | viability increase [3] -2.48% | viability [4] 92.3% | inhibition [5] 1.31% | RAM network inhibition [6] 8.62%

CCOc1ccc(-n2c(SCC(N)=O)nc3c(c2=O)SCC3)cc1
inactive: growth inhibition [1] -1.29% | growth inhibition [2] 8.27% | viability increase [3] -0.72% | viability [4] 98.2% | inhibition [5] 2.31% | RAM network inhibition [6] 7.32%

CCOc1cccc2c1OC1(C)CC2NC(=O)N1c1cccc(Cl)c1 (stereo not given)
inactive: growth inhibition [1] -12% | growth inhibition [2] 5.29% | viability increase [3] -1.53% | viability [4] 99.2% | inhibition [5] -0.045% | RAM network inhibition [6] 5.25%

CCC1(C)Cc2c(sc3c2c2ncnn2c2nnc(SCC(=O)NCc4ccco4)n32)CO1 (stereo not given)
inactive: growth inhibition [1] -19.2% | growth inhibition [2] -5.88% | viability increase [3] -7.33% | viability [4] 58.1% | inhibition [5] 0.815% | RAM network inhibition [6] 1.87%

CCOC(=O)c1nc(-c2ccc3c(c2)OCO3)[nH]c1C
inactive: growth inhibition [1] -0.36% | growth inhibition [2] -0.67% | viability increase [3] -6.6% | viability [4] 29.7% | inhibition [5] 3.15% | RAM network inhibition [6] 1.76%

CSc1nc(SCC(=O)NCc2ccco2)c2c3c(sc2n1)COC(C)(C)C3
inactive: growth inhibition [1] -11.7% | growth inhibition [2] -6.08% | viability increase [3] -8.04% | viability [4] 33.9% | inhibition [5] 2.8% | RAM network inhibition [6] 7.62%

C(=N\n1cnnc1)/c1ccc(N2CCOCC2)s1
inactive: growth inhibition [1] -13.4% | growth inhibition [2] -3.46% | viability increase [3] -1.47% | viability [4] 89.8% | inhibition [5] 4.36% | RAM network inhibition [6] 8.67%
